STK33 kinase inh: blocks human STK33 kinase activity; inhibition, % at 10 µM; purified STK33, MBP phosphorylation, ADP-Glo luminescence; actives 0.073% (n = 320,000);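 active means inhibition at or above 25%, using the most active replicate where run in duplicate; inactive means inhibition below 25%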
GSK3B inh: inhibitors of human GSK3beta kinase; AID 2097; GST-GSK3beta kinase, ADP-Glo luminescence, 60 min; active compounds read low; actives 0.038% (n = 300,000); activity score (negative = inhibition), % at 10 µM;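 active means more than half of replicate wells score below -50%, meaning over 50% inhibition versus plate controls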
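Test system – GST-tagged human GSK3beta kinase, cell-free · Incubation – 60 min enzyme reaction, room temperature · Signal – ADP-Glo luminescence · Also added – peptide substrate and ATP at 25 µM · Controls – DMSO neutral wells and GW8510 at 20 µM as positive · Buffer or medium – Tris/MgCl2 kinase buffer · Measure – Luminescence-derived activity versus plate DMSO and GW8510 wells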
CDK5 inh: blocks human CDK5/p35 kinase activity; actives 0.01% (n = 330,000); Q00535+Q15078; Recombinant CDK5/p35, ADP-Glo luminescence, 60 min; inhibition, % at 10 µM; AID 488839;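 active means highest replicate inhibition of at least 50% and at least 75% of replicates reaching 50%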
GSK3A inh: human GSK-3 alpha kinase inhibition. P49840. ADP-Glo luminescence, 60 min. inhibition, % at 10 µM. actives 0.1% (n = 320,000). AID 2650;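 active means more than half of replicates show inhibition above 20%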;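 further: GST-tagged GSK-3 alpha with peptide substrate and 25 µM ATP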
Target sequence (P49840 whole entry, looked up): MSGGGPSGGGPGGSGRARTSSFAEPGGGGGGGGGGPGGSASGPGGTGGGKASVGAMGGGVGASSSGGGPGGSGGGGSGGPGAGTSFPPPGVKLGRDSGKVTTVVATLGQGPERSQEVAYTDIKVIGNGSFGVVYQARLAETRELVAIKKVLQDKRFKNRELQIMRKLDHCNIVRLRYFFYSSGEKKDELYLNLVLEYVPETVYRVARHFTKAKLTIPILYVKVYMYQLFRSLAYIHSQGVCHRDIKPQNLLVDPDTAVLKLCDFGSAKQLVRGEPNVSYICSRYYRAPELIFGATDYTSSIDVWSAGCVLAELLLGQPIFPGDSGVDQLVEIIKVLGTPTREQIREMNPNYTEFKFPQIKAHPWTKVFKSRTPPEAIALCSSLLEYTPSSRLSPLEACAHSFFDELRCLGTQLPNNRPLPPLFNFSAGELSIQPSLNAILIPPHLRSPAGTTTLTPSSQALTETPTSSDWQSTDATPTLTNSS
Dyrk1A ADPGlo: Dyrk1A (rat) kinase inhibition; ADP-Glo luminescence, NFATc1 peptide; inhibition, % at 12.5 µM; actives 0.43% (n = 310,000); Q63470; in the data active means inhibition above about 50%
Large screens that a line does not name were inactive. The full list was thinned out, with hits kept by preference.

Fc1ccc(CSc2nnc(-c3ccncc3)o2)cc1	GSK3B inh -54
Oc1ccccc1-c1nc(NCCN2CCOCC2)c2ccccc2n1	STK33 kinase inh 60 (no result: CDK5 inh)
NC1=NC(=O)/C(=C/c2cccc(-c3ccc(S(N)(=O)=O)cc3)c2)S1	none
COc1cc(C=C(C(C)=O)C(C)=O)ccc1O	none
Cc1[nH]nc2c1C(c1ccc(N(C)C)cc1)C1=C(CC(C)(C)CC1=O)N2 (centres undefined)	none
O=C(NC1CCCCCC1)C1CCN(S(=O)(=O)c2cnc[nH]2)CC1	none (no result: Dyrk1A ADPGlo)
COc1cc2cc(CCOC(=O)c3ccc(C(F)(F)F)cc3)oc(=O)c2cc1OC	none (no result: GSK3B inh)
CCCc1nnc(NS(=O)(=O)c2ccc(C)cc2)o1	none (no result: STK33 kinase inh, GSK3B inh, GSK3A inh)
COc1ccccc1NC(=O)Nc1ncccc1C	STK33 kinase inh 30
Cc1cc(N2CCN(c3ccccc3)CC2)n2c(n1)nc1ccccc12	GSK3A inh 56
C=CCn1c(SCC(=O)Nc2ccc(Cl)cn2)nnc1C1CC1	none
O=C(Nc1nc2ccccc2[nH]1)c1ccc(Br)o1	STK33 kinase inh 60
Clc1ccc(CSc2nnc(-c3ccncc3)o2)cc1	none
C=CC(=O)Nc1ccc(Nc2nc(NC3CCC(N(C)C)CC3)nc3c2ncn3C(C)C)cc1 (centres undefined)	STK33 kinase inh 81, CDK5 inh 95, Dyrk1A ADPGlo 93 (no result: GSK3B inh)
CC(=O)c1cc(-c2ccc(F)cc2)n(CCC(=O)Nc2cc(C)[nH]n2)c1C	GSK3A inh 56
COc1cc(/C=C/C(=O)O)ccc1O	none
CC(=O)Oc1cc2cccc(OC(C)=O)c(=O)c2c(OC(C)=O)c1OC(C)=O	Dyrk1A ADPGlo 64
CCC(=O)Nc1ccc(C(=O)COC(=O)Cc2ccsc2)cc1	none (no result: GSK3B inh, Dyrk1A ADPGlo)
O=C(O)c1ccc(NC(=O)c2cccc(C(=O)Nc3ccc(C(=O)O)cc3)n2)cc1	STK33 kinase inh 34
CCCCn1c(N)c(N(Cc2ccccc2OC)C(=O)CCC(C)C)c(=O)[nH]c1=O	none
N#C/C(=C\c1ccc(O)cc1)C(=O)NCc1cccc(Cl)c1	Dyrk1A ADPGlo 51
CN1/C(=C/C2CC(=O)N(c3cccc4ccccc34)C2=O)C(C)(C)c2ccccc21 (centres undefined)	none
COc1ccccc1C(=O)NCCC(=O)N1CC(C)OC(C)C1 (centres undefined)	none (no result: STK33 kinase inh, GSK3B inh, GSK3A inh, Dyrk1A ADPGlo)
CCCNC(=O)NC(=O)CN1C(=O)NC(C)(c2ccc3ccccc3c2)C1=O (centres undefined)	none
CCOc1ccc(-c2ccc(SC)nn2)cc1	STK33 kinase inh 31, Dyrk1A ADPGlo 56
O=C1c2ccccc2C(=O)c2[nH]c(=O)[nH]c21	none
Cc1cccc(OCCOC(=O)c2c(-c3ccccc3)noc2C)c1	none
Cc1cccc(Nc2nc(N)c([N+](=O)[O-])c(NCCO)n2)c1	GSK3A inh 64 (no result: Dyrk1A ADPGlo)
COc1ccc(C2C3=C(CCCC3=O)Nc3n[nH]c(C)c32)cc1OC (centres undefined)	none
S=C(NC1CCCCC1)N1CCN(c2ccccn2)CC1	none (no result: GSK3A inh)
Cn1c(=O)c2c(ncn2CC(=O)N/N=C/c2c[nH]c3ccccc23)n(C)c1=O	none (no result: CDK5 inh, Dyrk1A ADPGlo)
Cc1cccc(Nc2nc(N)c([N+](=O)[O-])c(N3CC(C)CC(C)C3)n2)c1 (centres undefined)	none
C/C(=N/NC(=O)c1cc(-c2ccc(Cl)s2)[nH]n1)c1ccco1	none (no result: CDK5 inh, Dyrk1A ADPGlo)
O=C(OCCN1CCOCC1)c1ccc(O)cc1	none
CCN(CC(=O)NCc1cccs1)S(=O)(=O)c1ccccc1Cl	none
O=C(O)c1ccc(NCCc2ccc(Cl)cc2)c([N+](=O)[O-])c1	none
Cc1ccc2[nH]c(C(=O)N3CCN(c4cccc(Cl)c4)CC3)cc2c1	none
CC1CCc2c(sc3nn[nH]c(=O)c23)C1 (centres undefined)	GSK3A inh 52
CCn1c(C)nc2cc(-c3nc4n(n3)Cc3ccccc3-4)ccc21	STK33 kinase inh 45, GSK3A inh 51
CCCC1=C(C(=O)OCC)C(c2cccs2)n2ncnc2N1 (centres undefined)	GSK3A inh 61
Nc1ccc2nc(-c3cccnc3)[nH]c2c1	none
CN1/C(=C/C2CC(=O)NC2=O)C(C)(C)c2ccccc21 (centres undefined)	GSK3A inh 65 (no result: GSK3B inh)
O=C(O)c1ccc(N=Cc2c(O)ccc3oc4c(c23)CCCC4)cc1	STK33 kinase inh 46 (no result: Dyrk1A ADPGlo)
CCCn1c(NC(=O)c2cccc(S(=O)(=O)N3CCCC3)c2)nc2ccccc21	STK33 kinase inh 44
COc1ccc2occ(C(=O)c3cccs3)c2c1	GSK3A inh 59
O=C(Nc1ccccc1-c1ccccc1)c1ccc(Br)o1	STK33 kinase inh 36
O=C1NC(=S)S/C1=C\c1ccc(SCc2ccco2)o1	Dyrk1A ADPGlo 73 (no result: GSK3B inh)
Cc1nc2sccn2c(=O)c1S(=O)(=O)Nc1ccc(N2CCN(S(C)(=O)=O)CC2)cc1	none
N#C/C(=C/c1ccc(O)cc1)C(=O)NCc1ccc(Cl)cc1	none
NC(=O)CC(NC(=O)c1cccc(Br)c1)c1ccc(N2CCN(c3ccc(F)cc3)CC2)c([N+](=O)[O-])c1 (centres undefined)	none
NCc1cccc(CNc2ccc([N+](=O)[O-])cc2C(N)=O)c1	GSK3A inh 84 (no result: GSK3B inh)
Cc1c(C#N)c(O)[nH]c(=O)c1N=Nc1ccc(Cl)c(C(=O)O)c1	none
CCn1c(SCC(=O)Nc2ccc(Br)cn2)nnc1C1CC1	GSK3B inh -52
O=C(CSc1ccccc1)Nc1ccc2c(c1)C(=O)NC2=O	GSK3A inh 60
Cn1nc(-c2ccccc2)c2cc(C(=O)O)sc21	none
Cc1cc(C)c(C)c(S(=O)(=O)N2CCC(C(=O)N3CC(C)CC(C)C3)CC2)c1C (centres undefined)	none
Cc1ccc(CNC(=O)CN2C(=O)c3ccccc3S2(=O)=O)cc1	none
CCc1ccccc1NC(=O)CN(C)C(=O)COC(=O)c1ccco1	none (no result: GSK3B inh)
CNC(=S)Nc1cccc(-c2cnc3ccccc3n2)c1	STK33 kinase inh 26
CCNc1nc(N)c(C(=O)c2ccc(Cl)s2)s1	GSK3B inh -90, GSK3A inh 98
Cc1cc(N2CCN(c3ccccc3)CC2)n2nnnc2n1	none
O=C(O)c1cccc(Nc2nc(-c3cccnc3)nc3ccccc23)c1	STK33 kinase inh 32
COc1cc(/C=C/C(=O)/C=C(O)/C=C/c2ccc(O)c(OC)c2)ccc1O	STK33 kinase inh 61 (no result: GSK3B inh)
Cn1c(SCC(=O)Nc2ccc(Cl)cn2)nnc1C1CC1	GSK3A inh 51

Source: PubChem BioAssay
